ChEMBL document CHEMBL4196174, “Discovery of Indole Derivatives as Novel and Potent Dengue Virus Inhibitors” (J Med Chem, 2018)
pEC50: −log10 of the molar value.

Assays:
[1] = Cytotoxicity against African green monkey Vero cells assessed as cell growth inhibition after 4 days by MTS/PMS method; format: cell-based; settings: chlorocebus sabaeus, Vero cells
How it was run: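 Cytotoxicity run as in the yield assay, but without virus. Vero cells (5×10^4/well) were exposed to 3- or 5-fold serial dilutions in MEM with 2% FBS. Viability was read by the MTS/PMS colorimetric method. CC50 was derived by logarithmic interpolation.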

dengue virus type 2 = assay: Antiviral activity against Dengue virus 2 Rega infected in African green monkey Vero cells assessed as reduction in viral yield after 4 days by qRT-PCR analysis; format: functional, organism-based; settings: Dengue virus, Rega, Vero, 96 h
How it was run: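 Virus yield reduction in Vero cells (seeded 5×10^4/well). Next day infected with DENV (MOI 0.01) in assay medium (MEM, 2% FBS, 0.075% bicarbonate, 2 mM L-glutamine). After 1 h, input virus was removed and cells rinsed 3 times. Medium with 3- or 5-fold compound serial dilutions was then added. Incubation was 4 days (DENV-2, DENV-4) or 7 days (DENV-1, DENV-3). Supernatant viral RNA was measured by RT-qPCR, and EC50 obtained by logarithmic interpolation.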

SMILES | CC50 at 96 h [1] [µM] | pEC50 (dengue virus type 2)
COc1cc(NC(C(=O)c2c[nH]c3ccc(CCO)cc23)c2ccccc2)cc(OC)c1 (centres undefined) | 56 | 6.74
COc1cccc(NC(C(=O)c2c[nH]c3ccccc23)c2cnccn2)c1 (centres undefined) | 65 | 6.08
O=C(c1c[nH]c2ccccc12)C(Nc1cc(F)cc(F)c1)c1ccccc1 (centres undefined) | 23 | 5.77
COc1cccc(NC(C(=O)c2c[nH]c3ccccc23)c2ccc(C)cc2)c1 (centres undefined) | 20 | 7.66
CCOc1cc(NC(C(=O)c2c[nH]c3ccccc23)c2ccccc2)cc(OC)c1 (centres undefined) | 13 | 7.74
COc1cccc(NC(C(=O)c2c[nH]c3ccccc23)c2cccc(C)c2)c1 (centres undefined) | 20 | 6.57
COc1cccc(NC(C(=O)c2c[nH]c3ccccc23)c2cncnc2)c1 (centres undefined) | 100 | 6.41
COc1cccc(NC(C(=O)c2c[nH]c3ccccc23)c2ccc(C#N)cc2)c1 (centres undefined) | 14 | 7.39
COc1cc(NC(C(=O)c2c[nH]c3cccc(CO)c23)c2ccccc2)cc(OC)c1 (centres undefined) | 71 | 6.54
O=C(c1c[nH]c2ccccc12)C(Nc1ccc2[nH]c(=O)oc2c1)c1ccccc1 (centres undefined) | 15 | 5.21
COc1cccc(NC(C(=O)c2c[nH]c3cc(F)ccc23)c2ccccc2)c1 (centres undefined) | 15 | 7.35
COc1cc(NC(C(=O)c2c[nH]c3ccccc23)c2ccc(F)cc2)cc(OC)c1 (centres undefined) | 13 | 8.40
COc1cccc(NC(C(=O)c2c[nH]c3ccccc23)c2ccccc2)n1 (centres undefined) | 16 | 6.54
COc1cc(NC(C(=O)c2c[nH]c3ccccc23)c2ccccc2)cc(OCCN(C)C)c1 (centres undefined) | 13 | 5.77
COc1cccc(NC(C(=O)c2c[nH]c3cccc(Cl)c23)c2ccccc2)c1 (centres undefined) | 18 | 7.62
COc1cc(NC(C(=O)c2c[nH]c3ccc(CO)cc23)c2ccccc2)cc(OC)c1 (centres undefined) | 65 | 6.97

SMILES | CC50 at 96 h [1] [µM] | pEC50 (dengue virus type 2)
COc1cccc(NC(C(=O)c2c[nH]c3ccccc23)c2cc3ccccn3n2)c1 (centres undefined) | 26 | 7.55
COc1nc(NC(C(=O)c2c[nH]c3ccccc23)c2ccccc2)ns1 (centres undefined) | 90 | 5.48
COc1cccc(NC(C(=O)c2c[nH]c3ccccc23)c2ccccc2)c1OC (centres undefined) | > 129 | 5.38
COc1cccc(NC(C(=O)c2c[nH]c3ccccc23)c2cc(C)on2)c1 (centres undefined) | 50 | 6.23
COc1cccc(NC(C(=O)c2c[nH]c3ccccc23)c2ccncc2)c1 (centres undefined) | 16 | 6.86
COc1cccc(NC(C(=O)c2c[nH]c3ccccc23)c2ccsc2)c1 (centres undefined) | 15 | 6.87
COc1cc(NC(C(=O)c2c[nH]c3c(CCS(C)(=O)=O)cccc23)c2ccccc2)cc(OC)c1 (centres undefined) | > 102 | 6.39
COc1cccc(NC(C(=O)c2c[nH]c3ccccc23)c2cccnc2)c1 (centres undefined) | 71 | 6.86
COc1ccnc(NC(C(=O)c2c[nH]c3ccccc23)c2ccccc2)c1 (centres undefined) | 95 | 5.20
COc1cccc(NC(C(=O)c2c[nH]c3ccccc23)c2ccc3nccnc3c2)c1 (centres undefined) | 19 | 5.92
COc1ccc(OC)c(NC(C(=O)c2c[nH]c3ccccc23)c2ccccc2)c1 (centres undefined) | 15 | 5.60
O=C(c1c[nH]c2ccccc12)C(Nc1cccc(F)c1)c1ccccc1 (centres undefined) | 12 | 5.62
CS(=O)(=O)c1cccc(NC(C(=O)c2c[nH]c3ccccc23)c2ccccc2)c1 (centres undefined) | 65 | 5.19
COc1cccc(NC(C(=O)c2c[nH]c3ccc(F)cc23)c2ccccc2)c1 (centres undefined) | 13 | 7.47
COc1cccc(NC(C(=O)c2c[nH]c3cc(Cl)ccc23)c2ccccc2)c1 (centres undefined) | 13 | 7.89
COc1cccc(NC(C(=O)c2c[nH]c3c(C)cccc23)c2ccccc2)c1 (centres undefined) | > 135 | 7.29
